Data on 3 molecules can be found in ChEMBL document CHEMBL5712915, “The Role of the Histone Methyltransferase EZH2 in Liver Inflammation and Fibrosis in STAM NASH Mice” (Biology (Basel), 2020).

SMILES strings stand for the structures. Activity calls are given as the source filed them. No cut-off for these calls is given here.

Series [1] concerns Mus musculus. Put plainly: Antiinflammatory activity against streptozotocin induced C57BL/6 mouse STAM model assessed as reduction of IFN-gamma expression administered at 10 mg/kg, po for 3 weeks. The class given is functional, organism-based. Summed up:
(§1)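 STAM mice: male C57BL/6 pups given streptozotocin (200 μg per mouse) at day 2, high-fat diet from week 4, oral dosing at 10 mg/kg once daily from weeks 6–9. Liver total RNA reverse transcribed. qPCR run for 40 cycles of 95 °C 15 s, 55–60 °C 15 s, 72 °C 30 s. Comparative Ct method, normalized to GAPDH/18S, compared with control group.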

Series [2] has as its system Mus musculus. Put plainly: Anti-NASH activity in streptozotocin induced C57BL/6 mouse STAM model administered at 10 mg/kg, po daily for 3 weeks by hematoxylin and eosin staining analysis. In kind it is functional, organism-based. An outline of the steps:
(§2)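 Male C57BL/6 pups given streptozotocin (200 μg per mouse) at two days old, high-fat diet from four weeks. Dosed orally once daily at 10 mg/kg from six to nine weeks of age. Liver fixed in 10% neutral buffered formalin and paraffin-embedded. 5-μm sections stained with H&E, or with Oil Red O for hepatic lipid.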

Series [3] in a line: Toxicity in streptozotocin induced C57BL/6 mouse STAM model assessed as change in kidney weight at 10 mg/kg, po daily for 3 weeks. To be noted: in vivo, 504 h. In kind it is organism-based. An outline of the steps:
(§3)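 In STAM mice (male C57BL/6, streptozotocin 200 μg per mouse at day 2, high-fat diet from week 4), oral dosing at 10 mg/kg once daily from six to nine weeks. Body weight recorded daily between 15:00 and 17:00. Liver, kidney and white adipose tissue weights expressed relative to body weight. Means ± SE; one-way ANOVA with Newman–Keuls test.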

Series [4] deals with Mus musculus. Put plainly: Antiinflammatory activity in streptozotocin induced C57BL/6 mouse STAM model assessed as reduction of glucose level administered at 10 mg/kg, po daily for 3 weeks. In kind it is functional, organism-based. An outline of the steps:
(§4)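 Streptozotocin (200 μg per mouse) given to two-day-old male C57BL/6 pups, high-fat diet from four weeks. Oral dosing at 10 mg/kg once daily for three weeks, starting at six weeks of age. Under anesthesia 500 μl blood collected and serum separated for TNF-α, ALT and glucose. Means ± SE; one-way ANOVA with Newman–Keuls test.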

Series [5] concerns Mus musculus. Put plainly: Antiinflammatory activity in streptozotocin induced C57BL/6 mouse STAM model assessed as reduction of ALT level administered at 10 mg/kg, po daily for 3 weeks. The class given is functional, organism-based. Summed up: as §4
In series [6] the test system is Mus musculus. Kind of series: Anti-NASH activity in streptozotocin induced C57BL/6 mouse STAM model assessed as reduction of liver steatosis administered at 10 mg/kg, po daily for 3 weeks by oil red O staining analysis. In kind it is functional, organism-based. An outline of the steps: as §2
Series [7] is described as follows: Toxicity in streptozotocin induced C57BL/6 mouse STAM model assessed as change in body weight at 10 mg/kg, po daily for 3 weeks. In kind it is organism-based. To be noted: in vivo, 504 h. An outline of the steps: as §3
The subject of series [8] is Mus musculus. Kind of series: Antiinflammatory activity against streptozotocin induced C57BL/6 mouse STAM model assessed as increase in Runx3 mRNA expression administered at 10 mg/kg, po for 3 weeks. In kind it is functional, organism-based. Summed up:
as §1

A short description of series [9]: Toxicity in streptozotocin induced C57BL/6 mouse STAM model assessed as change in white adipose tissue weight at 10 mg/kg, po daily for 3 weeks. In kind it is organism-based. The conditions noted are these: in vivo, 504 h. Summed up: as §3
In series [10] the test system is Mus musculus. Kind of series: Antiinflammatory activity in streptozotocin induced C57BL/6 mouse STAM model assessed as reduction of TNF-alpha level administered at 10 mg/kg, po daily for 3 weeks. The class given is functional, organism-based. Summed up:
as §4

Series [11] can be described thus: Toxicity in streptozotocin induced C57BL/6 mouse STAM model assessed as change in liver weight at 10 mg/kg, po daily for 3 weeks. In kind it is organism-based. The conditions noted are these: in vivo, 504 h. An outline of the steps:
as §3

Series [12] concerns the target Histone-lysine N-methyltransferase EZH2 (Mus musculus) (UniProt Q61188). Kind of series: In vivo inhibition of EZH2 in streptozotocin induced C57BL/6 mouse STAM model assessed as reduction mRNA level administered at 10 mg/kg, po for 3 weeks. In kind it is functional, organism-based. An outline of the steps:
as §1

Sequence of Histone-lysine N-methyltransferase EZH2 (Mus musculus) (Q61188 whole entry): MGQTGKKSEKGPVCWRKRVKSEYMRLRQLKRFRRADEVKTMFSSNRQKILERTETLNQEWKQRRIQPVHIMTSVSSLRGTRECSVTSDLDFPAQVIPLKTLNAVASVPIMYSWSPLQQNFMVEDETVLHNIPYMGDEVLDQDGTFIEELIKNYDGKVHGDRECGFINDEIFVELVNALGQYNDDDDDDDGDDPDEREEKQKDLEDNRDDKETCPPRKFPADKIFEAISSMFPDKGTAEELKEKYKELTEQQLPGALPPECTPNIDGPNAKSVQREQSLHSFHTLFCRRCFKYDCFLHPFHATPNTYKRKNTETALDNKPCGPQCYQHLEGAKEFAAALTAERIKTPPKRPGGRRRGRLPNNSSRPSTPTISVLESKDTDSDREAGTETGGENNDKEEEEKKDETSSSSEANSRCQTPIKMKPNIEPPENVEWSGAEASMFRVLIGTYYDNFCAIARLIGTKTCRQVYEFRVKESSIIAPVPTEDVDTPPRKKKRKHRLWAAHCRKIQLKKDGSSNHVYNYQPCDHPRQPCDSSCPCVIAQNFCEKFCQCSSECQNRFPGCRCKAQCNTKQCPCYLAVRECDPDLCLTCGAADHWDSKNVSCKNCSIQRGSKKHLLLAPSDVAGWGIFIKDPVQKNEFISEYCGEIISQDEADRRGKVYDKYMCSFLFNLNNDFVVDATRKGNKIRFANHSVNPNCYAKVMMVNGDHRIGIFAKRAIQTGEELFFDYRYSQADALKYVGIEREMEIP

For the molecule `CCN(c1cc(-c2ccc(CN3CCOCC3)cc2)cc(C(=O)NCc2c(C)cc(C)[nH]c2=O)c1C)C1CCOCC1` [TAZEMETOSTAT], the outcome with Mus musculus [1], in the series on Mus musculus [2], with Mus musculus [6] and in the series with Mus musculus [8] was Active. Further, the Activity result in series [3], in series [7], in series [9] and in [11] was “Non-Toxic” throughout. The result in the series with Mus musculus [4], with Mus musculus [5] and in the series on Mus musculus [10] was inactive.

For the molecule `CCCc1cc(C)[nH]c(=O)c1CNC(=O)c1cc(-c2ccc(N3CCN(C(C)C)CC3)nc2)cc2c1cnn2C(C)C`, the outcome with Mus musculus [1], in the series on Mus musculus [2], with Mus musculus [6], in the series on Mus musculus [8] and in the series on Mus musculus [10] was Active. Also, the inhibition result in series [12] is “Active”. Also, the Activity entry in series [3], in [7], in series [9] and in series [11] was “Non-Toxic” in each case. For the same molecule, the result in the series with Mus musculus [4] and in the series with Mus musculus [5] was inactive.

As for `CC[C@H]1[C@@H](O)[C@@H]2[C@H](CC[C@]3(C)[C@@H]([C@H](C)CCC(=O)O)CC[C@@H]23)[C@@]2(C)CC[C@@H](O)C[C@@H]12`, the outcome in the series with Mus musculus [2] and with Mus musculus [6] was Active.
